High-throughput results (PubChem)
Wee1 degr inh: human Wee1 degradation inhibition, primary screen; P30291; HeLa Luc-Wee1K328M stability, luciferase luminescence; 100% = proteasome inhibitor MG132 effect; reporter increase, % at 5 µM; 220,000 tested, 1.2% active;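 active = activation above the mean of all tested compounds plus 3 SD, set per screening run, cut at about 8.8% in these data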;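 also: cells exposed to compound for 20 h before luminescence read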
Target sequence (P30291 whole entry K328M): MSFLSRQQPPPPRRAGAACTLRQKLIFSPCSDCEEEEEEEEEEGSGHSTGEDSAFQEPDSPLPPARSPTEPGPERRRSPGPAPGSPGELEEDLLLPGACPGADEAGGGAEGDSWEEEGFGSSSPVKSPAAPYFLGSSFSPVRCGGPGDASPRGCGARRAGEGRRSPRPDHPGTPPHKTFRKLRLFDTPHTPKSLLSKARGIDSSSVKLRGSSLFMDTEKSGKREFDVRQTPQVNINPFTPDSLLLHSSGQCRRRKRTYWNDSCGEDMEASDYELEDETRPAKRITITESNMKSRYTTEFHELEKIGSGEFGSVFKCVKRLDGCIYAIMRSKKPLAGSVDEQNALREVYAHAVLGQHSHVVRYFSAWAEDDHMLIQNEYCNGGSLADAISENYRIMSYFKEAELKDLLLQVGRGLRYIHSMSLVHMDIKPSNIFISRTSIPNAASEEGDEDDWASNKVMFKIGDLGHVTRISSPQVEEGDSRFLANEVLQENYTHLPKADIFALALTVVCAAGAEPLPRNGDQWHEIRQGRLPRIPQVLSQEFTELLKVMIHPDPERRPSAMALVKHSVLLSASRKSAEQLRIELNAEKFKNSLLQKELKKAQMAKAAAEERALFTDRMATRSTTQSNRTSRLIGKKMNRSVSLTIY
Efa HMGR inh: E. faecalis class II HMG-CoA reductase inhibition; 190,000 tested, 0.41% active; purified E. faecalis HMGR, NADPH absorbance 340 nm kinetic; inhibition, % at 10 µM;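 active = inhibition above a set limit, the median over all tested compounds plus 3 SD, cut at about 9.5% in these data; inconclusive = no clear call, values can overlap the other calls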;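 also: enzyme runs in reverse so mevalonate oxidation gives rising NADPH absorbance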
PHOSPHO1 inh: inhibitors of human PHOSPHO1 phosphatase; Q8TCT1; recombinant PHOSPHO1, absorbance phosphatase assay; inhibition, % at 13.3 µM; 290,000 tested, 1.1% active; AID 1565; in the data active = inhibition above about 60%
RanGTP-Impb inh: disruptors of Ran-importin-beta complex formation – biochemical, FRET, CFP-Ran, YFP-importin-beta, homogeneous, primary screen; cell-free CFP-Ran/YFP-importin-beta FRET ratio; 300,000 tested, 1.1% active; inhibition, % (no concentration beside the values);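 active = more than half of the replicate wells show a fall in the fluorescence ratio signal beyond about 16%, limit read from the data, passing the limit was not always enough; inconclusive = exactly half of the replicate wells pass the set limit; inactive = fewer than half of replicates pass the limit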
Runt-CBFb FRET: Runt domain-CBFb interaction inhibition | Cerulean-Runt/Venus-CBFb FRET ratio 530/480, 1 h | Q01196+Q13951 | 220,000 tested, 0.46% active | inhibition, % at 20 µM | AID 1496;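 active = inhibition over about 50% at 20 µM in the single-dose screen, limit read from the data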
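test system = Cerulean-tagged RUNX1 Runt domain (FRET donor) fusion protein | reagent = Venus-CBFb binding partner, 100 nM | incubation = protein complex preformed 1 h, compound exposure 1 h, room temperature, dark | detection = FRET fluorescence | read-out basis = loss of energy transfer signal | controls = 5 µM unlabeled CBFb as full-inhibition high control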
Runt-SMMHC FRET: Runt domain-CBFb-SMMHC interaction inhibition; Q01196+Q13951; Cerulean-Runt/Venus-CBFb-SMMHC FRET ratio 530/480, 1 h; inhibition, % at 20 µM; 220,000 tested, 0.74% active;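 active = mean inhibition across duplicate retests at 20 µM reaching about 50%, limit read from the data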;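 also: inhibitors lower the FRET ratio by blocking Runt binding to CBFb-SMMHC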
Numbers stand for hits; . = inactive; ? = inconclusive; / = no result shown. Compounds with a hit are over-represented: about 3.4% of the library has one in this group of screens.

SMILES	Wee1 degr inh	Efa HMGR inh	PHOSPHO1 inh	RanGTP-Impb inh	Runt-CBFb FRET	Runt-SMMHC FRET
CCOc1ccc(N(CC(=O)N/N=C/c2ccccn2)S(=O)(=O)c2ccc(Cl)cc2)cc1	/	/	.	/	/	/
Cn1c2c(c(=O)n(C)c1=O)NC1(N2)C(=O)Nc2ccccc21 (stereo unspecified)	.	/	.	37	.	.
C#CCOCCOCCOCCNc1nc(N2CCN(C(=O)[C@H](C)n3cc(CCCN=C(N)N)nn3)CC2)nc(N2CCN(C(=O)[C@H](CCCCN)n3cc(CCCC)nn3)CC2)n1	.	10	.	/	.	.
Clc1ccc(C[n+]2cc(-c3ccccc3)n3c2CCCCC3)c(Cl)c1	.	.	60.0	.	.	.
O=C(Nc1ccccc1)c1cnc[nH]1	.	.	.	.	88.9	.
O=C1c2ccccc2C(=O)N1CNc1ccccc1	14.5	.	.	.	.	.
CCOc1ccccc1C1CC(c2cccs2)=NN1S(C)(=O)=O (stereo unspecified)	.	.	.	.	.	.
O=C(CN1C(=O)COc2ccc(S(=O)(=O)N3CCCCCC3)cc21)NCc1ccc(F)cc1	/	/	.	.	/	/
CCC(C)NCCOc1cc(C)cc(C)c1C (stereo unspecified)	.	.	.	.	.	.
CCOC(=O)c1cc2ccc(OC(=O)c3ccco3)cc2oc1=O	.	.	.	182	.	62
CCCn1c(=N)c(C#N)cc2c(=O)n3cccc(C)c3nc21	.	.	.	147.5	/	/
C=CCn1c(-c2cccc([N+](=O)[O-])c2)n[nH]c1=S	.	.	.	.	.	.
CC(=O)Nc1ccc(-n2nnnc2SCC(=O)N2CCN(C(=O)c3ccco3)CC2)cc1	.	.	.	.	.	.
Cc1cc(C(N)=O)c2cc(Br)ccc2n1	.	.	.	27	.	.
Cc1noc(C)c1Cc1ccc(O)cc1	.	.	.	.	.	.
CS(=O)(=O)N1N=C(c2cccs2)CC1c1ccccc1O (stereo unspecified)	.	.	60.1	.	.	.
CCOc1ccc(NS(=O)(=O)c2cc(C(=O)N3CCC3)ccc2Cl)cc1	/	/	/	.	/	/
Cc1nn(-c2ccccc2)c(C)c1C(=O)NCc1ccc(S(N)(=O)=O)cc1	/	/	.	.	/	/
N#CC1=C(N)Oc2cc(O)ccc2C1c1ccncc1 (stereo unspecified)	.	.	.	.	.	.
COc1cccc(N2CCN(C(=O)Cn3c(=O)oc4ccccc43)CC2)c1	/	/	.	.	/	/
COc1cccc(C2C(C(=O)c3ccc(C)o3)=C(O)C(=O)N2CCN2CCOCC2)c1OC (stereo unspecified)	/	/	.	.	/	/
CCCCC(=O)OCCNC(=O)c1cc2ccccc2oc1=O	.	.	.	.	.	.
Cn1nc(-c2ccc(Cl)cc2)c2cc(C(=O)NCCN3CCOCC3)sc21	.	.	.	136	.	.
O=C(NCCCO)c1ccc(CSc2nc3ccccc3c(=O)[nH]2)cc1	.	/	.	.	.	.
CCOc1ccc(N2C(=O)CC(NC3CCN(C(=O)c4cccs4)CC3)C2=O)cc1 (stereo unspecified)	/	/	/	.	/	/
SMILES	Wee1 degr inh	Efa HMGR inh	PHOSPHO1 inh	RanGTP-Impb inh	Runt-CBFb FRET	Runt-SMMHC FRET
O=c1[nH]c2ccccc2nc1-c1cccs1	.	.	.	.	91	169
COc1ccc(C2NC(c3ccc(OC)cc3OC)C(C)C(=O)C2C)c(OC)c1 (stereo unspecified)	.	.	.	116.3	.	.
O=[N+]([O-])c1cccc(-c2nnc(C3CC3)o2)c1	.	/	.	.	.	.
N#Cc1c(-c2ccccc2Cl)cc(C2CC2)nc1N	.	.	84	/	.	.
Cc1ccc(C)c(S(=O)(=O)C(C#N)c2nc3ccccc3nc2N2CCCC2)c1 (stereo unspecified)	.	.	72	.	.	.
COC(=O)C1=CN(Cc2cccs2)C=C(C(=O)OC)C1c1cccc(OC)c1OC	.	.	.	71	93	.
O=[N+]([O-])c1ccc(Sc2ccccc2)nc1	.	.	.	.	.	.
NCCSC1CC(=O)N(Cc2ccc(F)cc2)C1=O (stereo unspecified)	.	10	.	.	.	.
NC(=O)COC(=O)c1ccc(-c2ccc(O)cc2)cc1	9.8	/	.	.	.	.
Cc1ccc2nc(NC(=O)C3CCCN(S(=O)(=O)c4cnc[nH]4)C3)sc2c1 (stereo unspecified)	.	.	.	.	.	.
CN1/C(=C\C(=O)c2cccs2)C(C)(C)c2ccccc21	.	.	.	17.7	.	85.5
COc1ccc2nc3ccccc3nc2c1	.	.	.	38	.	86
Cc1ccc(C(=O)/C=C/c2cn(CN3CCN(C)CC3)c3ccccc23)cc1	.	.	.	72	.	.
Cc1ccc(OCc2nnc(SCCN3CCOCC3)n2C)cc1	.	.	74	.	.	.
Cc1ccc(NC(=O)N2CCCC2C(=O)Nc2c(C)cc(C)cc2C)cc1 (stereo unspecified)	/	/	.	.	/	/
c1ccc(N2CCN(c3nnnn3-c3ccccc3)CC2)cc1	9.4	.	.	.	.	.
CC(=O)c1ccc(Nc2c3c(c(C#N)c4nc5ccccc5n24)CCC3)cc1	.	.	.	31	.	68
O=C(Nc1ncc2c(n1)-c1ccccc1CC2)C1CC1	.	.	.	.	.	.
O=C(C1=C(O)C(=O)N(CCN2CCOCC2)C1c1ccc(F)cc1)c1cc2ccccc2o1 (stereo unspecified)	/	/	.	.	/	/
COc1ccc(S(=O)(=O)N2CCC(C(=O)NCCC(=O)Nc3nccs3)CC2)cc1	/	/	.	.	/	/
O/N=C(/c1ccccc1)c1cc2cc(Br)cc(Br)c2o1	/	/	/	.	/	/
CC1CN(C2CCN(S(=O)(=O)Cc3ccccc3)CC2)CC(C)O1 (stereo unspecified)	.	.	.	?	.	.
CCc1n[nH]c(=S)n1/N=C/c1ccc(N(C)c2ccccc2)cc1	.	.	.	.	.	.
CCOC(=O)C1CCC(CNCc2ccccc2C)CC1 (stereo unspecified)	.	9.8	.	.	.	.
N#Cc1c(NCCCO)nc(NCc2ccccc2)c2c1CCN(Cc1ccccc1)C2	.	.	.	89	.	.
SMILES	Wee1 degr inh	Efa HMGR inh	PHOSPHO1 inh	RanGTP-Impb inh	Runt-CBFb FRET	Runt-SMMHC FRET
O=C1C2CC=CCC2C(=O)N1c1ncn[nH]1 (stereo unspecified)	.	.	.	39	.	.
CN(CC(=O)NCCc1ccccc1)S(=O)(=O)c1ccccc1	.	14	.	.	.	.
N#Cc1c(-c2cccc(Br)c2)cc(-c2ccco2)[nH]c1=O	.	.	.	72	.	90
C=CCOc1cccc(C2c3c(oc4ccc(F)cc4c3=O)C(=O)N2CCCN2CCOCC2)c1 (stereo unspecified)	/	/	.	.	.	.
CCOC(=O)/C=C1\SCC(=O)N1CC(=O)Nc1ccc(OC)c(OC)c1	.	.	.	.	.	.
CCOc1cc(CNCc2ccccn2)cc(Cl)c1OC	.	.	.	.	.	.
